Measurements as given in ChEMBL document CHEMBL3120115, “Synthesis and biological evaluation of 2-oxonicotinonitriles and 2-oxonicotinonitrile based nucleoside analogues” (Eur J Med Chem, 2014).

Experiments:
Aspergillus niger = assay: Antimicrobial activity against Aspergillus niger at 250 ug/disc after 5 to 7 days by well diffusion method; assay type: functional; conditions: read-out: DIZ
In short: (§1)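 Well diffusion assay. Bacteria were grown on nutrient agar and fungi on Czapek's-Dox agar; spores were inoculated into sterilized medium, dispersed and poured into plates. Compounds were dissolved in DMF at 250 mg/mL and loaded into 1 cm wells. Plates stood 24 h refrigerated for diffusion, then were incubated at 35 °C for 48 h (bacteria) or 28 °C for 5-7 days (fungi). Inhibition zone diameter was read in mm. DMF-only wells served as negative control.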

Aspergillus viridinutans = assay: Antimicrobial activity against Aspergillus viridinutans at 250 ug/disc after 5 to 7 days by well diffusion method; assay type: functional; conditions: read-out: DIZ; in short: as §1
Escherichia coli = assay: Antimicrobial activity against Escherichia coli at 250 ug/disc after 48 hrs by well diffusion method; assay type: functional; conditions: read-out: DIZ; in short: as §1
Bacillus subtilis = assay: Antimicrobial activity against Bacillus subtilis at 250 ug/disc after 48 hrs by well diffusion method; assay type: functional; conditions: read-out: DIZ; in short: as §1
Hepatitis B virus = assay: Antiviral activity against Hepatitis B virus assessed as inhibition of viral infection by DNA virion assay; assay type: functional, organism-based
Influenza B virus = assay: Antiviral activity against Influenza B virus by cytopathy assay; assay type: functional, organism-based
West Nile virus = assay: Antiviral activity against West Nile virus by visual/neutral red test; assay type: functional, organism-based
Influenza A virus [1] = assay: Antiviral activity against Influenza A virus H3N2 by cytopathy assay; assay type: functional, organism-based
[2] = Selectivity index, ratio of CC50 for cytotoxicity to EC50 for HSV2; assay type: toxicity; conditions: read-out: Ratio CC50/EC50
In short: (§2)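 CC50 is the concentration at which 50% of cells die, and EC50 is the concentration inhibiting 50% of viral infection. SI is calculated as the CC50/EC50 ratio.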

SARS-CoV [3] = assay: Antiviral activity against SARS coronavirus by visual/neutral red test; assay type: functional, organism-based; conditions: Severe acute respiratory syndrome-related coronavirus
Human alphaherpesvirus 1 = assay: Antiviral activity against HSV1 assessed as inhibition of viral infection; assay type: functional, organism-based
Hepatitis C virus = assay: Antiviral activity against Hepatitis C virus assessed as inhibition of viral infection by RNA replicon assay; assay type: functional, organism-based, Hepacivirus hominis
[4] = Selectivity index, ratio of CC50 for cytotoxicity to EC50 for Influenza A virus H1N1; assay type: toxicity; conditions: read-out: Ratio CC50/EC50; in short: as §2
Human alphaherpesvirus 2 = assay: Antiviral activity against HSV2 assessed as inhibition of viral infection; assay type: functional, organism-based
[5] = Selectivity index, ratio of CC50 for cytotoxicity to EC50 for HSV1; assay type: toxicity; conditions: read-out: Ratio CC50/EC50; in short: as §2
Influenza A virus [6] = assay: Antiviral activity against Influenza A virus H5N1 by cytopathy assay; assay type: functional, organism-based
Influenza A virus [7] = assay: Antiviral activity against Influenza A virus H1N1 by cytopathy assay; assay type: functional, organism-based
[8] = Selectivity index, ratio of CC50 for cytotoxicity to EC50 for Influenza B virus; assay type: toxicity; conditions: read-out: Ratio CC50/EC50; in short: as §2
[9] = Selectivity index, ratio of CC50 for cytotoxicity to EC50 for Influenza A virus H3N2; assay type: toxicity; conditions: read-out: Ratio CC50/EC50; in short: as §2
[10] = Selectivity index, ratio of CC50 for cytotoxicity to EC50 for Influenza A virus H5N1; assay type: toxicity; conditions: read-out: Ratio CC50/EC50; in short: as §2
[11] = Selectivity index, ratio of CC50 for cytotoxicity to EC50 for SARS coronavirus; assay type: toxicity; conditions: read-out: Ratio CC50/EC50; in short: as §2
SARS-CoV [12] = assay: Antiviral activity against SARS coronavirus by visual method; assay type: functional, organism-based; conditions: Severe acute respiratory syndrome-related coronavirus

SMILES	zone of inhibition at 250 µg/disc (Aspergillus viridinutans) [mm]	zone of inhibition at 250 µg/disc (Escherichia coli) [mm]	zone of inhibition at 250 µg/disc (Bacillus subtilis) [mm]	EC50 (Hepatitis B virus) [µM]	EC50 (Influenza B virus) [µM]	EC50 (Influenza A virus [1]) [µM]	selectivity ratio [2]	EC50 (Human alphaherpesvirus 1) [µM]	EC50 (Hepatitis C virus) [µM]	EC50 (Human alphaherpesvirus 2) [µM]	selectivity ratio [5]	EC50 (Influenza A virus [6]) [µM]	other results
CC(C)c1ccc(-c2cc(-c3cccs3)n(COCCO)c(=O)c2C#N)cc1	6	0	23										zone of inhibition at 250 µg/disc (Aspergillus niger): 7 mm
N#Cc1c(-c2ccc(Cl)cc2)cc(-c2ccccn2)n(CCCO)c1=O	9	0	3										
C=CCOc1nc(-c2ccccn2)cc(-c2ccc(Cl)cc2)c1C#N	7	0	1										
N#Cc1c(-c2ccc(Cl)cc2)cc(-c2ccccn2)[nH]c1=O				> 100	> 36	> 2.6	1	> 300	> 100	> 300	1	> 100	EC50 (West Nile virus): > 2.2 µM; EC50 (SARS-CoV [3]): > 0.32 µM; selectivity ratio [4]: > 3.8; EC50 (Influenza A virus [7]): 26 µM
CC(C)c1ccc(-c2cc(-c3cccs3)[nH]c(=O)c2C#N)cc1				> 100	46	22	1	> 300	> 100	> 300	1	32	EC50 (West Nile virus): > 2.2 µM; EC50 (SARS-CoV [3]): > 26 µM; selectivity ratio [8]: > 2.2; selectivity ratio [9]: > 4.5; selectivity ratio [10]: > 3.1
CC(=O)OC[C@H]1O[C@@H](n2c(-c3ccccn3)cc(-c3ccc(Cl)cc3)c(C#N)c2=O)[C@H](OC(C)=O)[C@@H](OC(C)=O)[C@@H]1OC(C)=O				> 100	> 3.2	24	1	> 300	> 100	> 300	1	3.2	EC50 (West Nile virus): > 5.1 µM; selectivity ratio [11]: 4.3; selectivity ratio [9]: > 4.2; EC50 (SARS-CoV [12]): 8.3 µM; selectivity ratio [10]: 1.3
CC(=O)OC[C@H]1O[C@@H](n2c(-c3cccs3)cc(-c3cccs3)c(C#N)c2=O)[C@H](OC(C)=O)[C@@H](OC(C)=O)[C@H]1OC(C)=O				> 100	> 12	> 32	< 2.4	> 60	> 100	> 60	< 2.4	> 19	EC50 (West Nile virus): > 3.6 µM; EC50 (SARS-CoV [3]): 10 µM; selectivity ratio [11]: 1.9; EC50 (Influenza A virus [7]): > 28 µM
C[C@@]1(O)[C@H](O)[C@@H](CO)O[C@H]1n1ccc(N)nc1=O									1.6				
Nc1nc2c(ncn2COCCO)c(=O)[nH]1 [ACYCLOVIR]							> 10.4	3.3		9.6	> 30.3		
CC1(C)S[C@@H]2[C@H](NC(=O)[C@H](N)c3ccccc3)C(=O)N2[C@H]1C(=O)O [AMPICILLIN]		18	20										
CN(C)C=O [DIMETHYLFORMAMIDE]	0	0	0										zone of inhibition at 250 µg/disc (Aspergillus niger): 0 mm
CC1(C)O[C@@H]2C[C@H]3[C@@H]4C[C@H](F)C5=CC(=O)C=C[C@]5(C)[C@@]4(F)[C@@H](O)C[C@]3(C)[C@]2(C(=O)CO)O1 [FLUOCINOLONE ACETONIDE]	31												zone of inhibition at 250 µg/disc (Aspergillus niger): 22 mm
Nc1ccn([C@@H]2CS[C@H](CO)O2)c(=O)n1 [LAMIVUDINE]				0.035									
NC(=O)c1ncn([C@@H]2O[C@H](CO)[C@@H](O)[C@H]2O)n1 [RIBAVIRIN]					2.4	2						4.2	selectivity ratio [8]: > 130; selectivity ratio [9]: > 160; selectivity ratio [4]: > 32; selectivity ratio [10]: > 76; EC50 (Influenza A virus [7]): 10 µM
